# Results as given in ChEMBL document CHEMBL1123535, “Thiol addition to quinones: model reactions for the inactivation of thymidylate synthase by 5-p-benzoquinonyl-2'-deoxyuridine 5'-phosphate” (J Med Chem, 1986).
# How the values were obtained:
# Thymidylate synthase [1] = target: T1, Thymidylate synthase (Homo sapiens, UniProt P04818); test: The rate constant in 75% aqueous Acetonitrile […] as reagent
# Target sequence in this assay (P04818 2-313 limits assumed): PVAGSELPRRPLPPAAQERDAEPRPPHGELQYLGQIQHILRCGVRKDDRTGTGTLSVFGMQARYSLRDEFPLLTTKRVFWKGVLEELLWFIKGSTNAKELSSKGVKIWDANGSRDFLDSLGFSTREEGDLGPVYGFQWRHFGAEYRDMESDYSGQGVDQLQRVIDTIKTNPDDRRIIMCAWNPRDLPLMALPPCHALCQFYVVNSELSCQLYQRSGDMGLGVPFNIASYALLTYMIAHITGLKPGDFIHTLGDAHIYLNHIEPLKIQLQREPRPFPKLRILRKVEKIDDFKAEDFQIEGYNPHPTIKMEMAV
# Thymidylate synthase [2] = target: T1, Thymidylate synthase; test: The rate constant in 75% aqueous Acetonotrileas methyl mercaptoacetate as reagent
# Target sequence in this assay (P04818 2-313 limits assumed): as above
# Thymidylate synthase [3] = target: T1, Thymidylate synthase; test: The rate constant in Acetonitrile and buffered aqueous acetonitrile solution, at 30 degrees C and pH 6.8
# Target sequence in this assay (P04818 2-313 limits assumed): as above
# Thymidylate synthase [4] = target: T1, Thymidylate synthase; test: The rate constant in Acetonitrile and buffered aqueous acetonitrile solution, at 30 degrees Celsius and pH 8.1
# Target sequence in this assay (P04818 2-313 limits assumed): as above
# Thymidylate synthase [5] = target: T1, Thymidylate synthase; test: Binding affinity against thymidylate synthase
# Summary of the method: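 Thymidylate synthase was inactivated at pH 6.8 and 30 °C, and time-dependent loss of activity was followed. Observed inactivation rate constants, including runs with substrate present (substrate protection), were fitted to 1/kobsd = [Ki[S]/(Km[I]) + Ki/kinact](1/[I]) + 1/kinact to give Ki and kinact. The second-order constant was taken as kinact/Ki.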
# Target sequence in this assay (P04818 whole entry): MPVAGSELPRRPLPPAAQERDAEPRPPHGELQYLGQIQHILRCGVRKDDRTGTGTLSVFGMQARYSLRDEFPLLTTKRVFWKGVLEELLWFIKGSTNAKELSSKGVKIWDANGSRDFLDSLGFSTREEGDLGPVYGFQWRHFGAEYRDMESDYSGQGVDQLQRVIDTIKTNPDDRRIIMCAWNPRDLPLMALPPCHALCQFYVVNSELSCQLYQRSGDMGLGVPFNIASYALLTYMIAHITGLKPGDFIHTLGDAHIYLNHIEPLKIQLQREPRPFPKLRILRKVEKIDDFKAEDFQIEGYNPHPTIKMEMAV
# Thymidylate synthase [6] = target: T1, Thymidylate synthase
# Target sequence in this assay (P04818 2-313 limits assumed): as the sequence (P04818 2-313 limits assumed) above
# Thymidylate synthase [7] = target: T1, Thymidylate synthase; test: The rate constant in 70% ethanol
# Target sequence in this assay (P04818 2-313 limits assumed): as above
# Thymidylate synthase [8] = target: T1, Thymidylate synthase; test: The observed rate constant with methyl mercaptoacetate in Acetonitrile and buffered aqueous acetonitrile solution at 9.7 x 10e-5 M concentration of 0.0096 M
# Summary of the method: (§1)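 Quinone nucleoside reacted with excess methyl mercaptoacetate in deoxygenated acetonitrile at […]. Water content was varied by adding known amounts of water to acetonitrile dried over 3-Å sieves. Initial quinone was 7.4×10^-5 to 1.6×10^-4 M, and thiol was varied. Pseudo-first-order kobsd was measured, and k2 came from log kobsd = log k2 + n log[thiol].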
# Thymidylate synthase [9] = target: T1, Thymidylate synthase; test: The observed rate constant with methyl mercaptoacetate in Acetonitrile and buffered aqueous acetonitrile solution at 1.4 x 10e-4 M concentration of 0.0077; summary of the method: as §1
# Thymidylate synthase [10] = target: T1, Thymidylate synthase; test: The observed rate constant with methyl mercaptoacetate in Acetonitrile and buffered aqueous acetonitrile solution at 7.4 x 10e-5 M concentration of 0.0019 M; summary of the method: as §1
# Thymidylate synthase [11] = target: T1, Thymidylate synthase; test: The observed rate constant with methyl mercaptoacetate in Acetonitrile and buffered aqueous acetonitrile solution at 9.7 x 10e-5 M concentration of 0.0048 M; summary of the method: as §1
# Thymidylate synthase [12] = target: T1, Thymidylate synthase; test: The observed rate constant with methyl mercaptoacetate in Acetonitrile and buffered aqueous acetonitrile solution at 9.7 x 10e-5 M concentration of 0.00096 M; summary of the method: as §1
# Thymidylate synthase [13] = target: T1, Thymidylate synthase; test: The rate constant with methyl mercaptoacetate in Acetonitrile and buffered aqueous acetonitrile solution at concentration of 0.0077 M; summary of the method: as §1
# Thymidylate synthase [14] = target: T1, Thymidylate synthase; test: The observed rate constant with methyl mercaptoacetate in Acetonitrile and buffered aqueous acetonitrile solution at 1.6 x 10e-4 M concentration of 0.012 M; summary of the method: as §1
# Thymidylate synthase [15] = target: T1, Thymidylate synthase; test: The observed rate constant with methyl mercaptoacetate in Acetonitrile and buffered aqueous acetonitrile solution at 9.7 x 10e-5 M concentration of 0.0029 M; summary of the method: as §1
# Thymidylate synthase [16] = target: T1, Thymidylate synthase; test: The observed rate constant with methyl mercaptoacetate in Acetonitrile and buffered aqueous acetonitrile solution at 1.6 x 10e-4 M concentration of 0.0015 M; summary of the method: as §1
# Thymidylate synthase [17] = target: T1, Thymidylate synthase; test: The observed rate constant with methyl mercaptoacetate in Acetonitrile and buffered aqueous acetonitrile solution at 1.6 x 10e-4 M concentration of 0.0036 M; summary of the method: as §1
# Thymidylate synthase [18] = target: T1, Thymidylate synthase; test: The observed rate constant with methyl mercaptoacetate in Acetonitrile and buffered aqueous acetonitrile solution at 1.6 x 10e-4 M concentration of 0.0061 M; summary of the method: as §1
# Thymidylate synthase [19] = target: T1, Thymidylate synthase; test: The observed rate constant with methyl mercaptoacetate in Acetonitrile and buffered aqueous acetonitrile solution at 1.6 x 10e-4 M concentration of 0.0026 M; summary of the method: as §1
# Thymidylate synthase [20] = target: T1, Thymidylate synthase; test: The rate constant with methyl mercaptoacetate in Acetonitrile and buffered aqueous acetonitrile solution at concentration of 0.00096 M; summary of the method: as §1
# Thymidylate synthase [21] = target: T1, Thymidylate synthase; test: The observed rate constant with methyl mercaptoacetate in Acetonitrile and buffered aqueous acetonitrile solution at 1.4 x 10e-4 M concentration of 0.0020; summary of the method: as §1
# Thymidylate synthase [22] = target: T1, Thymidylate synthase; test: The rate constant with methyl mercaptoacetate in Acetonitrile and buffered aqueous acetonitrile solution at concentration of 0.012 M; summary of the method: as §1
# Thymidylate synthase [23] = target: T1, Thymidylate synthase; test: The observed rate constant with methyl mercaptoacetate in Acetonitrile and buffered aqueous acetonitrile solution at 7.4 x 10e-5 M concentration of 0.00098 M; summary of the method: as §1
# Thymidylate synthase [24] = target: T1, Thymidylate synthase; test: The observed rate constant with methyl mercaptoacetate in Acetonitrile and buffered aqueous acetonitrile solution at 7.4 x 10e-5 M concentration of 0.0039 M; summary of the method: as §1
# Thymidylate synthase [25] = target: T1, Thymidylate synthase; test: The observed rate constant with methyl mercaptoacetate in Acetonitrile and buffered aqueous acetonitrile solution at 1.4 x 10e-4 M concentration of 0.0039; summary of the method: as §1
# Thymidylate synthase [26] = target: T1, Thymidylate synthase; test: The rate constant with methyl mercaptoacetate in Acetonitrile and buffered aqueous acetonitrile solution at concentration of 0.0039 M; summary of the method: as §1
# Thymidylate synthase [27] = target: T1, Thymidylate synthase; test: The rate constant in Acetonitrile and buffered aqueous acetonitrile solution, at 25 degrees Celsius and pH 7.4
compound,measurement,setting,value
O=C1C=CC(=O)C(c2cn([C@H]3C[C@H](O)[C@@H](CO)O3)c(=O)[nH]c2=O)=C1,k2,Thymidylate synthase [1],5 M⁻¹ s⁻¹
same,k2,Thymidylate synthase [2],> 1000 M⁻¹ s⁻¹
O=C1C=CC(=O)C(c2ccccc2)=C1,k2,Thymidylate synthase [3],2600 M⁻¹ s⁻¹
O=c1ccn([C@H]2C[C@H](O)[C@@H](COP(=O)(O)O)O2)c(=O)[nH]1,k2,Thymidylate synthase [3],> 760000 M⁻¹ s⁻¹
C=CC(=O)OC,k2,Thymidylate synthase [4],0.11 M⁻¹ s⁻¹
O=C1C=CC(=O)C(c2cn([C@H]3C[C@H](O)[C@@H](COP(=O)(O)O)O3)c(=O)[nH]c2=O)=C1,k2,Thymidylate synthase [3],32000 M⁻¹ s⁻¹
same,Ki,Thymidylate synthase [5],2000 nM
same,k cat,Thymidylate synthase [6],0.065 s⁻¹
CC1=CC(=O)c2ccccc2C1=O,k2,Thymidylate synthase [7],0.14 M⁻¹ s⁻¹
CC(=O)OC[C@H]1O[C@@H](n2cc(C3=CC(=O)C=CC3=O)c(=O)[nH]c2=O)C[C@@H]1OC(C)=O,k obs,Thymidylate synthase [8],0.00501 s⁻¹
same,k obs,Thymidylate synthase [9],0.0167 s⁻¹
same,k obs,Thymidylate synthase [10],0.00919 s⁻¹
same,k obs,Thymidylate synthase [11],0.0025 s⁻¹
same,k obs,Thymidylate synthase [12],0.000434 s⁻¹
same,k2,Thymidylate synthase [13],2.3 M⁻¹ s⁻¹
same,k obs,Thymidylate synthase [14],0.0197 s⁻¹
same,k obs,Thymidylate synthase [15],0.00154 s⁻¹
same,k obs,Thymidylate synthase [16],0.00184 s⁻¹
same,k obs,Thymidylate synthase [17],0.00518 s⁻¹
same,k obs,Thymidylate synthase [18],0.00952 s⁻¹
same,k obs,Thymidylate synthase [19],0.00334 s⁻¹
same,k2,Thymidylate synthase [20],0.53 M⁻¹ s⁻¹
same,k obs,Thymidylate synthase [21],0.00434 s⁻¹
same,k2,Thymidylate synthase [22],1.7 M⁻¹ s⁻¹
same,k obs,Thymidylate synthase [23],0.00384 s⁻¹
same,k obs,Thymidylate synthase [24],0.0184 s⁻¹
same,k obs,Thymidylate synthase [25],0.00969 s⁻¹
same,k2,Thymidylate synthase [26],4.7 M⁻¹ s⁻¹
CC1C=CC(=O)O1 (centres undefined),k2,Thymidylate synthase [27],0.037 M⁻¹ s⁻¹
